This is an account of results in ChEMBL document CHEMBL4342514, “Azole Based Acetohydrazide Derivatives of Cinnamaldehyde Target and Kill Candida albicans by Causing Cellular Apoptosis” (ACS Med Chem Lett, 2020).

A word on the MIC: it is the least concentration at which growth counts as inhibited. One may read the MFC as the smallest concentration meeting the test's criterion for killing the fungus.

Series [1] concerns Candida albicans. Kind of series: Antifungal activity against fluconazole-susceptible Candida albicans assessed as growth inhibition measured after 24 hrs by CLSI protocol based broth microdilution method. Format: functional. In a few lines:
(§1)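 C. albicans clinical isolates were tested: 8 fluconazole-susceptible and 3 fluconazole-resistant. Isolates were called resistant at a fluconazole MIC ≥8 μg/mL, per CLSI 2012 interpretive guidelines. Compounds were diluted to test concentrations in 1% DMSO, which served as the negative control. Fluconazole was the positive control. Values are means per group.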
(In general: In broth dilution the organism is exposed to a series of concentrations in liquid medium.)

The subject of series [2] is Candida albicans. The series can be described thus: Fungicidal activity against fluconazole-susceptible Candida albicans assessed as growth inhibition by sub-culturing on Agar plate and incubated for 24 to 48 hrs. The series is classed as functional. In a few lines:
as §1

Series [3] relates to Candida albicans. Kind of series: Antifungal activity against fluconazole-resistant Candida albicans assessed as growth inhibition measured after 24 hrs by CLSI protocol based broth microdilution method. Format: functional. In a few lines: as §1
For series [4], the system named is Candida albicans. Kind of series: Fungicidal activity against fluconazole-resistant Candida albicans assessed as growth inhibition by sub-culturing on Agar plate and incubated for 24 to 48 hrs. Format: functional. In a few lines:
as §1

For series [5], the system named is Candida albicans. The series can be described thus: Antifungal activity against Candida albicans SC5314 assessed as effect on fungal cell viability by measuring live cells at MIC measured after 3 hrs by Muse cell analyzer (reference value: 98.6 %). Format: functional.
Series [6] deals with Candida albicans. The series can be described thus: Antifungal activity against Candida albicans SC5314 assessed as effect on fungal cell viability by measuring dead cells at MIC measured after 3 hrs by Muse cell analyzer (reference value: 1.4 %). The series is classed as functional. In a few lines:
(§2)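 Candida albicans SC5314 cells at a density of 1 × 107 were exposed to each compound at its MIC. Live and dead cells were counted with the Muse Count & Viability kit. Untreated cells were the negative control and heat-killed cells the positive control. A cell size index was run in the same assay to separate cells from debris and non-nucleated cells.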

In series [7] the test system is Candida albicans. Kind of series: Induction of apoptosis in Candida albicans SC5314 protoplasts assessed as necrotic cells at 1/2 MIC measured after 3 hrs by Annexin V-FITC/propidium iodide staining based flow cytometry (reference value: 0.15 +/- 0.03 %). The series is classed as functional. Background: In flow cytometry, cells or beads pass a laser one at a time.

Series [8] relates to Candida albicans. Kind of series: Induction of apoptosis in Candida albicans SC5314 protoplasts assessed as late apoptotic cells at 1/2 MIC measured after 3 hrs by Annexin V-FITC/propidium iodide staining based flow cytometry (reference value: 0.06 +/- 0.01 %). Format: functional.
Series [9] deals with Candida albicans. Kind of series: Induction of apoptosis in Candida albicans SC5314 protoplasts assessed as early apoptotic cells at 1/2 MIC measured after 3 hrs by Annexin V-FITC/propidium iodide staining based flow cytometry (reference value: 3.47 +/- 0.26 %). Format: functional.
Series [10] has as its system Candida albicans. Kind of series: Induction of apoptosis in Candida albicans SC5314 protoplasts assessed as viable cells at 1/2 MIC measured after 3 hrs by Annexin V-FITC/propidium iodide staining based flow cytometry (reference value: 96.3 %). Format: functional.
Series [11] relates to Candida albicans. The series can be described thus: Induction of DNA damage in Candida albicans SC5314 assessed as apoptotic cells at 1/2 MIC measured after 3 hrs by TUNEL based confocal microscopy relative to control. The series is classed as functional. In a few lines:
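SC5314 cells exposed to 1/2 MIC of compound, then TUNEL-labelled with fluorescent dUTP (Ex/Em 488/515 nm) and counterstained with Hoechst 33342 (Ex/Em 350/460 nm). Imaged by confocal laser scanning microscopy and scored as % TUNEL-positive nuclei against untreated control.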

Series [12] is described as follows: Hemolytic activity against horse erythrocytes at 4 to 125 ug/ml measured after 3 hrs by spectrophometric analysis. Format: ADME, cell-based, Equus caballus, Erythrocyte. The note with it: read-out: Activity. In a few lines:
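Horse red blood cells exposed to compound. Hemolysis read as absorbance at 450 nm and expressed as % lysis relative to 1% Triton X-100, taken as 100% hemolysis.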

Series [13] relates to Candida albicans. The series can be described thus: Antifungal activity against Candida albicans SC5314 assessed as effect on fungal cell death at MIC measured after 3 hrs by Muse cell analyzer relative to control. The series is classed as functional. In a few lines:
as §2

For series [14], the system named is Candida albicans. The series can be described thus: Induction of DNA damage in Candida albicans SC5314 assessed as increase in TUNEL positive nuclei at 0.125 ug/ml measured after 3 hrs by TUNEL based confocal microscopy relative to control. The series is classed as functional. In a few lines:
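SC5314 cells treated with 0.125 μg/mL amphotericin B, then TUNEL-labelled with fluorescent dUTP and counterstained with Hoechst 33342. Confocal microscopy scored TUNEL-positive (green) nuclei relative to untreated cells.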

Values after ≈ are worked out from the molar mass of the structure shown.

As for `C(=C\c1nn[nH]n1)/c1ccccc1`, the MIC in series [1] is more than 125 µg/mL. The MFC in [2] was more than 125 µg/mL.

As to `CCOC(=O)Cn1nnc(/C=C/c2ccccc2)n1`, in [1], the MIC is more than 125 µg/mL. Moreover, the MFC in [2] is more than 125 µg/mL.

With `COc1ccc(/C=N/NC(=O)Cn2nnc(/C=C/c3ccccc3)n2)cc1OC`, the MIC in [1] is 2 µg/mL (≈ 5.1 µM); in series [3] it was 4 µg/mL (≈ 10.2 µM). In addition, the MFC in series [2] and in series [4] was 8 µg/mL (≈ 20.4 µM) each time. Moreover, the Activity was found to be 44.8% in [5]; 55.2% in series [6]; 4.55% in [7]; 24.93% in [8]; 9.69% in series [9]; 61.4% in series [10]. The Activity in series [11] was 25 - 55%. Besides, in [12], the hemolysis at 3 h lay within 10 to 40%.

Turning to `CCOc1ccc(/C=N/NC(=O)Cn2nnc(/C=C/c3ccccc3)n2)cc1`, the MIC in [1] worked out at 4 µg/mL (≈ 10.6 µM); in series [3] it was 8 µg/mL (≈ 21.3 µM). In addition, the minimal fungicidal concentration (MFC) in series [2] and in series [4] was 8 µg/mL (≈ 21.3 µM) in each case. The Activity came out at 46.4% in [5]; 53.6% in series [6]; 2.44% in [7]; 27.92% in [8]; 10.49% in [9]; 59.9% in series [10]. Further, the Activity in series [11] is listed as 25 - 55%. For the same molecule, in [12], the hemolysis at 3 h was in the range of 10 to 40%.

On to `O=C(Cn1nnc(/C=C/c2ccccc2)n1)N/N=C/c1cccc([N+](=O)[O-])c1`, for which the MIC in [1] stood at 0.25 µg/mL (≈ 0.662 µM); in [3], 0.5 µg/mL (≈ 1.32 µM). Further, the minimal fungicidal concentration (MFC) in series [2] and in series [4] was 1 µg/mL (≈ 2.65 µM) in each case. Moreover, the Activity in series [5] is on record as 29.6%; in series [6], 70.4%; in [7], 11.7%; in [8] it was 44.65%; in series [9], 8.23%; in series [10], 35.3%. Moreover, the Activity in series [11] is 25 - 55%. The hemolysis at 3 h in series [12] fell in the range of 10 to 40%.

With `O=C(Cn1nnc(/C=C/c2ccccc2)n1)N/N=C/c1ccccc1`, the MIC in [1] and in series [3] was 125 µg/mL (≈ 376 µM) throughout. The MFC in series [2] is more than 125 µg/mL.

`O=C(Cn1nnc(/C=C/c2ccccc2)n1)N/N=C/c1ccc([N+](=O)[O-])cc1`: the MIC in series [1] came out at 0.125 µg/mL (≈ 0.331 µM); in series [3], 0.5 µg/mL (≈ 1.32 µM). For the same molecule, the MFC in series [2] and in [4] was 1 µg/mL (≈ 2.65 µM) each time. For the same molecule, the Activity in series [5] is on record as 22.8%; in series [6], 77.2%; in series [13], more than 75%; in [7], 9.8%; in series [8], 48.3%; in [9], 8.21%. The Activity in [10] is reported as 33.8%; in [11], 25 - 55%. Further, in [12], the hemolysis at 3 h lay within 10 to 40%.

Regarding `Cc1ccc(/C=N/NC(=O)Cn2nnc(/C=C/c3ccccc3)n2)cc1`, the MIC in [1] and in [3] was 16 µg/mL (≈ 46.2 µM) throughout. Moreover, the MFC in series [2] and in [4] was 16 µg/mL (≈ 46.2 µM) each time. Besides, the Activity in series [5] is recorded as 55.8%; in [6], 44.2%; in series [7], 3.7%; in [8], 15.6%; in [9], 10.18%; in series [10], 71.3%. Besides, the Activity in [11] is 25 - 55%. In [12], the hemolysis at 3 h was in the range of 10 to 40%.

With `O=C(Cn1nnc(/C=C/c2ccccc2)n1)N/N=C/c1ccccc1Cl`, the MIC was 64 µg/mL (≈ 174 µM) in [1] and 125 µg/mL (≈ 341 µM) in [3]. The MFC in series [2] was more than 125 µg/mL.

As to `NNC(=O)Cn1nnc(/C=C/c2ccccc2)n1`, in series [1], the minimum inhibitory concentration (MIC) is more than 125 µg/mL. Besides, the minimum fungicidal concentration (MFC) in series [2] was more than 125 µg/mL.

Regarding `O=C(Cn1nnc(/C=C/c2ccccc2)n1)N/N=C/c1ccccc1[N+](=O)[O-]`, the MIC in [1] and in series [3] was 0.5 µg/mL (≈ 1.32 µM) in each case. For the same molecule, the MFC in series [2] and in series [4] was 4 µg/mL (≈ 10.6 µM) each time. Besides, the Activity in [5] is 40.4%; in series [6], 59.6%; in series [7], 1.98%; in series [8] it was 36.34%; in series [9], 13.37%; in [10] it was 48.3%. Further, the Activity in series [11] is listed as 25 - 55%. Further, in series [12], the hemolysis at 3 h is 10 to 40%.

For `COc1ccc(/C=N/NC(=O)Cn2nnc(/C=C/c3ccccc3)n2)cc1`, the minimum inhibitory concentration (MIC) in [1] and in series [3] was 8 µg/mL (≈ 22.1 µM) in each case. Moreover, the figures for the minimal fungicidal concentration (MFC) in series [2] and in series [4] were 8 µg/mL (≈ 22.1 µM) and 16 µg/mL (≈ 44.2 µM), respectively. For the same molecule, the Activity in series [5] was 52.3%; in [6] it was 47.7%; in [7], 1.78%; in [8] it was 23.6%; in [9], 13.9%; in series [10] it was 60.9%. Further, in series [11], the Activity is 25 - 55%. In series [12], the hemolysis at 3 h lay within 10 to 40%.

On to `O=C(Cn1nnc(/C=C/c2ccccc2)n1)N/N=C/c1ccc(Cl)cc1`, for which the MIC in series [1] and in series [3] was 64 µg/mL (≈ 174 µM) in each case. Further, the MFC in series [2] was more than 125 µg/mL.

With `O/N=C/C=C/c1ccccc1`, the MIC in series [1] was more than 125 µg/mL. Moreover, the MFC in series [2] was more than 125 µg/mL.

Consider `C[C@@H]1[C@H](O)[C@@H](C)/C=C/C=C/C=C/C=C/C=C/C=C/C=C/[C@H](O[C@@H]2O[C@H](C)[C@@H](O)[C@H](N)[C@@H]2O)C[C@@H]2O[C@](O)(C[C@@H](O)C[C@@H](O)[C@H](O)CC[C@@H](O)C[C@@H](O)CC(=O)O[C@H]1C)C[C@H](O)[C@H]2C(=O)O` [AMPHOTERICIN B], for which, in [14], the Activity is recorded as more than 90%.

In the case of `N#C/C=C/c1ccccc1` [CINNAMONITRILE], the MIC in series [1] and in series [3] was more than 125 µg/mL throughout. In addition, the MFC in series [2] and in series [4] was more than 125 µg/mL in each case.

Regarding `OC(Cn1cncn1)(Cn1cncn1)c1ccc(F)cc1F` [FLUCONAZOLE], the minimum inhibitory concentration (MIC) was 0.25 µg/mL (≈ 0.816 µM) in series [1] and 16 µg/mL (≈ 52.2 µM) in [3].
